# Measured values pooled from the literature.
# Compare with care: the assays were run in different laboratories.
# Cell line: MCF7
# Effect on: cell growth or viability
Structure (SMILES),method,time,IC50
CCNC(=S)NC(=O)c1ccc2ccccc2c1,,48 h,6.26 µM
Clc1ccc(-c2nc3ccccc3[nH]2)cc1,MTT,48 h,67.1 µM
C=C1C(=O)[C@]2(OC)C(=O)O[C@@]34C[C@H](C)C(C(=O)O)=C[C@@H]3CCC[C@@H](C)C[C@@H](C)[C@H]1O[C@H]24,ATP luminescence,,21 µM
FC(F)(F)c1cccc(Nc2ncnc3ccc(Nc4ccccc4)cc23)c1,MTT,24 h,11.4 µM
CN(C)CCn1cccc1/C=N/NC(=O)Nc1cc2c(Nc3ccc(F)c(Cl)c3)ncnc2cc1O[C@H]1CCOC1,MTT,72 h,4.82 µM
Cc1ccc2nc(-c3cccc(O)c3)[nH]c2c1,MTT,48 h,> 100 µM
COc1cc2ncnc(Nc3ccc(F)c(Cl)c3)c2cc1NC(=O)N/N=C/CN1CCN(C)CC1,MTT,72 h,8.76 µM
CSc1nc(/N=C/c2cccc(O)c2)n(-c2ccc(C(=O)O)cc2)n1,MTT,,31.2 µM
CC(C)(C)c1ccc(S(=O)(=O)NN=Cc2cn(CCN3CCOCC3)c3ccccc23)cc1,MTT,48 h,67.8 µM
O=c1[nH]cc(F)c(=O)[nH]1,WST-1,48 h,3.1 µM
CC(=O)O[C@H]1C(=O)[C@@]2(C)[C@H]([C@H](OC(=O)c3ccccc3)[C@]3(O)C[C@H](OC(=O)[C@H](O)[C@@H](NC(=O)c4ccccc4)c4ccccc4)C(C)=C1C3(C)C)[C@]1(OC(C)=O)CO[C@@H]1C[C@@H]2O,MTT,48 h,2.35 µM
O=S(=O)(NN=Cc1cn(CCN2CCOCC2)c2ccccc12)c1cccc2ncccc12,MTT,48 h,79.1 µM
CS(=O)(=O)c1ccc(-n2cc(/C=N/N=c3\[nH]c(-c4ccc([N+](=O)[O-])cc4)cs3)c(-c3ccc(Br)cc3)n2)cc1,MTT,48 h,35.7 µM
COc1cccc2c1C(=O)c1c(O)c3c(c(O)c1C2=O)C[C@@](O)(C(=O)CO)C[C@@H]3O[C@H]1C[C@H](N)[C@H](O)[C@H](C)O1,MTT,72 h,0.74 µM
O=C(N/N=C/CN1CCCCC1)Nc1cc2c(Nc3ccc(F)c(Cl)c3)ncnc2cc1O[C@H]1CCOC1,MTT,72 h,1.53 µM
O=C(/N=C1\SCC(=O)N1C1CCCCC1)c1ccc2ccccc2c1,,48 h,7.96 µM
Cc1ccc2nc(-c3ccc(Cl)cc3)[nH]c2c1,MTT,48 h,25.6 µM
Clc1ccnc2c1ccc1c(Cl)ccnc12,MTT,48 h,> 50 µM
O=S(=O)(NN=Cc1cn(CCN2CCOCC2)c2ccccc12)c1ccccc1,MTT,48 h,73.2 µM
COc1ccc(O)c(/C=N/c2nc(SC)nn2-c2ccc(C(=O)O)cc2)c1,MTT,,27.3 µM
COc1cccc2c1C(=O)c1c(O)c3c(c(O)c1C2=O)C[C@@](O)(C(=O)CO)C[C@@H]3O[C@H]1C[C@H](N)[C@H](O)[C@H](C)O1,SRB,,0.06 µM
COc1ccc(C(=O)O[C@@H]2CN3Cc4c(cc5c(c4OC)OCO5)[C@@]24C=C[C@H](OC)C[C@@H]34)cc1OC,WST-1,,4.9 µM
COc1ccc(-c2nn(-c3ccc(S(C)(=O)=O)cc3)cc2/C=N/N=c2\[nH]c(-c3ccc(Br)cc3)cs2)cc1,MTT,48 h,3.18 µM
O=C(NC(=S)NCCCNC(=S)NC(=O)c1ccc2ccccc2c1)c1ccc2ccccc2c1,,48 h,1.12 µM
CC/C(=C(\c1ccc(O)cc1)c1ccc(OCCN(C)C)cc1)c1ccccc1,,5 days,4.22 µM
Cc1ccc2nc(-c3ccc(Cl)c(Cl)c3)n(Cc3ccccc3)c2c1,MTT,,80.5 µM
CS(=O)(=O)c1ccc(-n2cc(/C=N/N=c3\[nH]c(-c4ccc([N+](=O)[O-])cc4)cs3)c(-c3ccc([N+](=O)[O-])cc3)n2)cc1,MTT,48 h,10.1 µM
Oc1ncnc2cc(Nc3nc(-c4ccc(Cl)cc4)cs3)ccc12,MTT,,4.14 µM
COc1ccnc(Nc2ccc3ncnc(Nc4cccc(C(F)(F)F)c4)c3c2)c1,MTT,24 h,5.84 µM
Cc1cc(=O)[nH]c(=O)n1Cc1cn(-c2c3ccccc3nc3ccccc23)nn1,MTT,,2.7 µM
CN(C)C/C=N/NC(=O)Nc1cc2c(Nc3ccc(F)c(Cl)c3)ncnc2cc1O[C@H]1CCOC1,MTT,72 h,5.72 µM
CC(=O)O[C@H]1C(=O)[C@@]2(C)[C@H]([C@H](OC(=O)c3ccccc3)[C@]3(O)C[C@H](OC(=O)[C@H](O)[C@@H](NC(=O)c4ccccc4)c4ccccc4)C(C)=C1C3(C)C)[C@]1(OC(C)=O)CO[C@@H]1C[C@@H]2O,,,1 µg/mL
COc1ccc(-c2csc(Nc3ccc4c(O)ncnc4c3)n2)cc1,MTT,,9.75 µM
Cc1occc(=O)c1[O-].[Cl-].[W+4].c1cc[cH-]c1.c1cc[cH-]c1,MTT,,330 µM
CCn1c(=N)c(C(=O)NCCOC)cc2c(=O)n3ccccc3nc21,MTT,72 h,> 100 µM
COc1cc2ncnc(Nc3ccc(F)c(Cl)c3)c2cc1NC(=O)N/N=C/c1cccn1CCCN1CCCC1,MTT,72 h,1.33 µM
Cc1ccc2nc(-c3cccnc3)[nH]c2c1,MTT,48 h,51.1 µM
O=C(N/N=C/CN1CCCC1)Nc1cc2c(Nc3ccc(F)c(Cl)c3)ncnc2cc1O[C@H]1CCOC1,MTT,72 h,3.12 µM
C=CCn1c(-c2ccc([N+](=O)[O-])cc2)nc2ccc(C)cc21,MTT,,71.1 µM
Clc1ccc(C[n+]2cn(CCc3ccccc3)c3ccccc32)cc1,MTT,72 h,13 µM
Cc1ccc2nc(-c3c4ccccc4cc4ccccc34)[nH]c2c1,MTT,48 h,39 µM
CSc1nc(/N=C/c2cc(Br)ccc2O)n(-c2ccc(C(=O)O)cc2)n1,MTT,,31.3 µM
CC(C)C[C@H](NC(=O)[C@H](Cc1ccccc1)NC(=O)c1cnccn1)B(O)O,ATP luminescence,,0.0088 µM
CC(=O)OC[C@H]1O[C@@H]([S-])[C@H](OC(C)=O)[C@@H](OC(C)=O)[C@@H]1OC(C)=O.CCP(CC)CC.[Au+],resazurin,,5.2 µM
CCN(CC)C/C=N/NC(=O)Nc1cc2c(Nc3ccc(F)c(Cl)c3)ncnc2cc1OC,MTT,72 h,3.28 µM
Oc1c(Br)cc(Br)c2cccnc12,MTT,48 h,> 100 µM
COc1cc2ncnc(Nc3ccc(F)c(Cl)c3)c2cc1NC(=O)N/N=C/CN1CCOCC1,MTT,72 h,7.43 µM
O=Cc1ccc(-c2ccc3ncnc(Nc4cccc(C(F)(F)F)c4)c3c2)cc1,MTT,24 h,15.5 µM
